Experimental data reported in ChEMBL document CHEMBL1134616, “Novel 7-oxyiminomethyl derivatives of camptothecin with potent in vitro and in vivo antitumor activity” (J Med Chem, 2001).

assay: Cytotoxicity against human non-small-cell lung carcinoma cell line H460 (NSCLC-H460); type: functional, cell-based
How it was run: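 Logarithmically growing cells were seeded in duplicate, exposed to drug for 1 h starting 24 h after seeding, and counted by Coulter counter 72 h after exposure. Drug was dissolved in DMSO before dilution. The IC50 is the concentration giving a 50% decrease in growth relative to untreated control.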

Row | Compound | IC50
1 | CC[C@@]1(O)C(=O)OCc2c1cc1n(c2=O)Cc2c-1nc1ccccc1c2/C=N/OCC(=O)O | 2330 nM
2 | CC[C@@]1(O)C(=O)OCc2c1cc1n(c2=O)Cc2c-1nc1ccc(OC)cc1c2/C=N/OC(C)(C)C | 70 nM
3 | CC[C@@]1(O)C(=O)OCc2c1cc1n(c2=O)Cc2c-1nc1ccccc1c2/C=N/OC(=O)c1ccccc1 | 1770 nM
4 | CC[C@@]1(O)C(=O)OCc2c1cc1n(c2=O)Cc2c-1nc1ccccc1c2/C=N/OCC(=O)NCCCNS(=O)(=O)c1ccccc1[N+](=O)[O-] | 3000 nM
5 | CC[C@@]1(O)C(=O)OCc2c1cc1n(c2=O)Cc2c-1nc1ccccc1c2/C=N/OC | 40 nM
6 | CC[C@@]1(O)C(=O)OCc2c1cc1n(c2=O)Cc2c-1nc1ccccc1c2/C=N/OC(C)(C)C(=O)OC(C)(C)C | 140 nM
7 | CC[C@@]1(O)C(=O)OCc2c1cc1n(c2=O)Cc2c-1nc1ccccc1c2/C=N/OCc1ccccc1 | 30 nM
8 | CC[C@@]1(O)C(=O)OCc2c1cc1n(c2=O)Cc2c-1nc1ccccc1c2/C=N/OCc1ccc(N)cc1 | 25 nM
9 | CC[C@@]1(O)C(=O)OCc2c1cc1n(c2=O)Cc2c-1nc1ccccc1c2/C=N/OCc1ncc[nH]1 | 210 nM
10 | CC[C@@]1(O)C(=O)OCc2c1cc1n(c2=O)Cc2c-1nc1ccccc1c2/C(=N/O)c1ccccc1 | 5130 nM
11 | CC[C@@]1(O)C(=O)OCc2c1cc1n(c2=O)Cc2c-1nc1ccc(O)cc1c2/C=N/OC(C)(C)C | 130 nM
12 | C=CCO/N=C/c1c2c(nc3ccccc13)-c1cc3c(c(=O)n1C2)COC(=O)[C@]3(O)CC | 60 nM
13 | CC[C@@]1(O)C(=O)OCc2c1cc1n(c2=O)Cc2c-1nc1ccccc1c2/C=N/OCc1c2ccccc2cc2ccccc12 | 190 nM
14 | CC[C@@]1(O)C(=O)OCc2c1cc1n(c2=O)Cc2c-1nc1ccccc1c2/C=N/OCCN(C)C | 300 nM
15 | CC[C@@]1(O)C(=O)OCc2c1cc1n(c2=O)Cc2c-1nc1ccccc1c2/C=N/Oc1ccccc1 | 160 nM
16 | CC[C@@]1(O)C(=O)OCc2c1cc1n(c2=O)Cc2c-1nc1ccccc1c2/C=N/OCc1ccc(-c2ccccc2)cc1 | 280 nM
17 | CC[C@@]1(O)C(=O)OCc2c1cc1n(c2=O)Cc2c-1nc1ccccc1c2/C=N/OC(C)(C)CO | 340 nM
18 | CC[C@@]1(O)C(=O)OCc2c1cc1n(c2=O)Cc2c-1nc1ccc(O)cc1c2/C=N/OC | 200 nM
19 | CC[C@@]1(O)C(=O)OCc2c1cc1n(c2=O)Cc2c-1nc1ccccc1c2/C=N/OCC(=O)NCCCNC(=O)OC(C)(C)C | 1700 nM

Row | Compound | IC50
20 | CC[C@@]1(O)C(=O)OCc2c1cc1n(c2=O)Cc2c-1nc1ccccc1c2/C=N/OC[C@H]1O[C@@H]2OC(C)(C)O[C@@H]2[C@H]2OC(C)(C)O[C@H]21 | 360 nM
21 | CC[C@@]1(O)C(=O)OCc2c1cc1n(c2=O)Cc2c-1nc1ccccc1c2/C=N/OCC(=O)NCCCN | 5200 nM
22 | CC[C@@]1(O)C(=O)OCc2c1cc1n(c2=O)Cc2c-1nc1ccccc1c2/C(C)=N/OCc1ccccc1 | 130 nM
23 | CC[C@@]1(O)C(=O)OCc2c1cc1n(c2=O)Cc2c-1nc1ccccc1c2/C=N/OCc1c(F)c(F)c(F)c(F)c1F | 28 nM
24 | CC[C@@]1(O)C(=O)OCc2c1cc1n(c2=O)Cc2c-1nc1ccccc1c2/C=N/OCc1ccc(C)cc1 | 20 nM
25 | CC[C@@]1(O)C(=O)OCc2c1cc1n(c2=O)Cc2c-1nc1ccccc1c2/C=N/OCCC1CCCN(C)C1 (stereo partly drawn) | 100 nM
26 | CC[C@@]1(O)C(=O)OCc2c1cc1n(c2=O)Cc2c-1nc1ccccc1c2/C=N/OCC1CO1 (stereo partly drawn) | 20 nM
27 | CC[C@@]1(O)C(=O)OCc2c1cc1n(c2=O)Cc2c-1nc1ccccc1c2/C=N/OC(C)(C)C(=O)O | 48000 nM
28 | CC[C@@]1(O)C(=O)OCc2c1cc1n(c2=O)Cc2c-1nc1ccccc1c2/C=N/OCCN1CCOCC1 | 80 nM
29 | CC[C@@]1(O)C(=O)OCc2c1cc1n(c2=O)Cc2c(/C=N/OC(C)(C)C)c3ccccc3[n+]([O-])c2-1 | 70 nM
30 | CC[C@@]1(O)C(=O)OCc2c1cc1n(c2=O)Cc2c-1nc1ccccc1c2/C=N/O | 32 nM
31 | CC[C@@]1(O)C(=O)OCc2c1cc1n(c2=O)Cc2c-1nc1ccccc1c2/C=N/OCc1ccncc1 | 30 nM
32 | CC[C@@]1(O)C(=O)OCc2c1cc1n(c2=O)Cc2c-1nc1ccccc1c2/C=N/OC(c1ccccc1)(c1ccccc1)c1ccccc1 | 1450 nM
33 | CC[C@@]1(O)C(=O)OCc2c1cc1n(c2=O)Cc2c(/C=N/OC)c3ccccc3[n+]([O-])c2-1 | 2400 nM
34 | CC[C@@]1(O)C(=O)OCc2c1cc1n(c2=O)Cc2c-1nc1ccccc1c2/C=N/OCCN | 490 nM
35 | CC[C@@]1(O)C(=O)OCc2c1cc1n(c2=O)Cc2c-1nc1ccccc1c2/C=N/OCc1ccc([N+](=O)[O-])cc1 | 17 nM
36 | CC[C@@]1(O)C(=O)OCc2c1cc1n(c2=O)Cc2c-1nc1ccccc1c2/C=N/OCC1O[C@H](O)C(O)[C@H](O)[C@H]1O (stereo partly drawn) | 32000 nM
37 | CCc1c2c(nc3ccc(O)cc13)-c1cc3c(c(=O)n1C2)COC(=O)[C@]3(O)CC [7-ETHYL-10-HYDROXYCAMPTOTHECIN] | 80 nM
38 | CC[C@@]1(O)C(=O)OCc2c1cc1n(c2=O)Cc2cc3ccccc3nc2-1 [CAMPTOTHECIN] | 330 nM
